Published values gathered from unrelated publications.

The inhibition of `Nc1ncn([C@@H]2O[C@H](CO)[C@@H](O)[C@H]2O)c(=O)n1` is reported as 86% (Zaire ebolavirus; viral replication, inhibitor; Vero C1008; 50 µM, 72 h).
The inhibition of `CCN(CC)Cc1cc(Nc2ccnc3cc(Cl)ccc23)ccc1O` is reported as 76.3% (Dengue virus; viral replication, inhibitor; BHK-21, DENV2; 50 µM, 24 h, replicon).
`CC(C)(N)CNC(=O)C[C@H]1CC[C@]2(CC1)OO[C@]1(O2)C2CC3CC(C2)CC1C3` has an IC50 of 4530 nM (Zaire ebolavirus; viral replication, inhibitor; HeLa).
With `Nc1ncnc2c([C@@H]3N[C@H](CO)[C@@H](O)[C@H]3O)c[nH]c12` the inhibition was 11% (Dengue virus; viral replication; Vero 76, DENV2; 3 µM).
With `CC1=C(O)C(=O)C=C2C1=CC=C1[C@@]2(C)CC[C@@]2(C)[C@@H]3C[C@](C)(C(=O)O)CC[C@]3(C)CC[C@]12C` the IC50 was 790 nM (Bel-7402; cell growth or viability, MTT; 48 h).
The inhibition of `CCN(CC)CCCC(C)Nc1ccnc2cc(Cl)ccc12` (stereo not drawn) is reported as 54.8% (Dengue virus; viral replication, inhibitor; BHK-21, DENV2; 50 µM, 24 h, replicon).
With `Cc1cccc(-n2ncc(Cl)c(Cl)c2=O)c1` the IC50 was 210 nM (NCI-H23; cell growth or viability, resazurin; 96 h).
`CC1=C(O)C(=O)C=C2C1=CC=C1[C@@]2(C)CC[C@@]2(C)[C@@H]3C[C@](C)(C(=O)OCCCn4cc(C=O)c5ccccc54)CC[C@]3(C)CC[C@]12C` has an IC50 of 770 nM (Bel-7402; cell growth or viability, MTT; 48 h).
`CCN(CC)CCNc1ccc(C)c2sc3ccccc3c(=O)c12` has an IC50 of 3270 nM (Zaire ebolavirus; viral replication, inhibitor; HeLa).
`CCN(CC)Cc1cc(Nc2ccnc3cc(Cl)ccc23)ccc1O` has an IC50 of 2130 nM (Zaire ebolavirus; viral replication, inhibitor; Huh-7; 24 h).
`CC[C@H](C)[C@H]1C(=O)N2CCC[C@H]2C(=O)O[C@H](C(C)(C)C)C[C@@H](C)C[C@H](O)[C@H](C)C2=N[C@@H](CCC(=O)N[C@@H](Cc3ccc(OC)cc3)C(=O)N(C)[C@@H](C)C(=O)N1C)CS2` gave an IC50 of 3.3 nM (Dengue virus; viral replication; Huh7.5; 24 h).
`c1ccc([C@@H]2C[C@H]2NC2CCNCC2)cc1` gave an EC50 of 0.91 nM (MOLM-13; cell growth or viability, resazurin; 96 h).
